Drawing on ChEMBL document CHEMBL1126806, “Iron (III)-chelating resins. 3. Synthesis, iron (III)-chelating properties, and in vitro antibacterial activity of compounds containing 3-hydroxy-2-methyl-4(1H)-pyridinone ligands” (1993), this text covers Growth inhibition, MIC and Iron mobilized for seven compounds.

Structures are written as SMILES. Values after ≈ are worked out from the molar mass of the structure shown.

In experiment [1] the test system is Escherichia coli. The experiment can be described thus: Tested for growth inhibition against Escherichia coli. Format: functional. The arrangement: concentration or dose not given beside the values. The method, boiled down: (§1)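 Broth growth assay in BHI medium; log-phase culture (24 h plate, 1 h then 2 h at 37 °C with shaking) added to tubes with derivative at 20 mM final, 37 °C for 7 h. Starting CFU/mL 2×10^5 (E. coli) or 5×10^5 (L. inocua). Standard plate counts; % inhibition = (ΔCFU 0–7 h control − ΔCFU 0–7 h test)/ΔCFU 0–7 h control.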

In experiment [2] the test system is Listeria innocua. The experiment can be described thus: Tested for growth inhibition against Listeria inocua. Format: functional. On the set-up: concentration or dose not given beside the values. Summed up: as §1
In experiment [3] the test system is Listeria innocua. The experiment can be described thus: Tested for minimum inhibitory concentration against Listeria inocua. It counts as functional.
Experiment [4] deals with Lactotransferrin (Bos taurus) (UniProt P24627). The experiment can be described thus: Tested for iron mobilization from lactoferrin at physiological pH after 24 hours. Summed up: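 Lactoferrin fully iron(III)-saturated with FeCl3 in 0.1 M sodium bicarbonate overnight at room temperature (0.78 mM iron); 1.0 mL dialysed against 4 mL chelator (2 mM in 4× PBS) for 24 h at room temperature. Dialysate absorbance at 456 nm, converted by chelator–iron(III) calibration curves; protected derivatives measured after adding an unprotected chelator to the dialysate.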

Experiment [5] concerns Escherichia coli. The experiment can be described thus: Tested for minimum inhibitory concentration against Escherichia coli. Format: functional. The method, boiled down: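 Agar dilution on BHI agar with 2-fold dilutions; spots of 10^4–10^5 CFU applied by multipoint inoculator, 18 h at 37 °C, growth judged visually.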

By MIC is commonly meant the least concentration at which growth counts as inhibited.

Sequence of Lactotransferrin (Bos taurus) (P24627 whole entry): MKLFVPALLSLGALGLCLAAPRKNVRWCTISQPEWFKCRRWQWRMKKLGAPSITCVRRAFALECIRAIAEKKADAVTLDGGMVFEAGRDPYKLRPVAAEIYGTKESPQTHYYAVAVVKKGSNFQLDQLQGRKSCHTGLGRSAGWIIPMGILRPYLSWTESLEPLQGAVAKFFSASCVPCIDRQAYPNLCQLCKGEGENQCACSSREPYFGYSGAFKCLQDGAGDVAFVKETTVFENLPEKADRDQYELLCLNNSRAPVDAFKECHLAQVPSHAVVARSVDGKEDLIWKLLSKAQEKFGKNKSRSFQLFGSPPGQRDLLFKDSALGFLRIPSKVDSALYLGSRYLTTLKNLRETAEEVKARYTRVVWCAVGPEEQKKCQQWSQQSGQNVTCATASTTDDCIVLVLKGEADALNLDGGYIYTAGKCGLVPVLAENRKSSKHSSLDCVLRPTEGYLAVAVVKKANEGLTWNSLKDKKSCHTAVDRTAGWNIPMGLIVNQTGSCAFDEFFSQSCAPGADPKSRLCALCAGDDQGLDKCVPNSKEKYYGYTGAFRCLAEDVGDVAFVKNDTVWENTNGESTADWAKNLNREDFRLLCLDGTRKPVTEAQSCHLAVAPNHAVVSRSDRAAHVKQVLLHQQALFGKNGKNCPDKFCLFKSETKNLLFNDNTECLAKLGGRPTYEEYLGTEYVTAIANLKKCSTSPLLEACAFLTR

For the compound `CCn1ccc(=O)c(OCc2ccccc2)c1C`, the Growth inhibition in experiment [1] was determined as 53%; in experiment [2] it was 72%. Further, the MIC in experiment [3] and in experiment [5] was 50 mM (≈ 12200 µg/mL) throughout. In experiment [4], this compound showed an Iron mobilized of 2%.

Take `C=CC(=O)NCCn1ccc(=O)c(O)c1C`: the Growth inhibition in experiment [1] is reported as 100%; in experiment [2], 87%. Also, the minimal inhibitory concentration (MIC) in experiment [3] came to 25 mM (≈ 5560 µg/mL); in experiment [5], 5 mM (≈ 1110 µg/mL). Moreover, the Iron mobilized in experiment [4] was 62%.

Regarding `CCC(=O)NCCn1ccc(=O)c(O)c1C`, the results for the Growth inhibition in experiment [1] and in experiment [2] were 100% and 86%, respectively. The minimum inhibitory concentration (MIC) worked out at 25 mM (≈ 5610 µg/mL) in experiment [3] and 5 mM (≈ 1120 µg/mL) in experiment [5]. In addition, in experiment [4], the Iron mobilized worked out at 61%.

As for `C=C(C)C(=O)NCCn1ccc(=O)c(O)c1C`, the Growth inhibition in experiment [1] is reported as 100%; in experiment [2], 90%. In addition, the minimal inhibitory concentration (MIC) worked out at 25 mM (≈ 5910 µg/mL) in experiment [3] and 5 mM (≈ 1180 µg/mL) in experiment [5]. In addition, the Iron mobilized in experiment [4] amounted to 63%.

On to `Cc1c(O)c(=O)ccn1CCN`, for which the Growth inhibition in experiment [1] is reported as 100%; in experiment [2] it was 93%. In addition, the results for the MIC in experiment [3] and in experiment [5] were 25 mM (≈ 4200 µg/mL) and 5 mM (≈ 841 µg/mL), respectively. This compound returned an Iron mobilized in experiment [4] of 60%.

For the compound `Cc1c(OCc2ccccc2)c(=O)ccn1CCN`, the results for the Growth inhibition in experiment [1] and in experiment [2] were 0% and 34%, respectively. Moreover, the MIC in experiment [3] and in experiment [5] was 50 mM (≈ 12900 µg/mL) each time. The same compound returned an Iron mobilized in experiment [4] of 4%.

As to `CCn1ccc(=O)c(O)c1C`, the Growth inhibition in experiment [1] is given as 100%; in experiment [2] it was 89%. Also, the MIC in experiment [3] stood at 25 mM (≈ 3830 µg/mL); in experiment [5], 5 mM (≈ 766 µg/mL). The Iron mobilized in experiment [4] was found to be 71%.
